Broadly, the Km is the substrate concentration at which the rate is half of its maximum. As usually defined, the Ki is the equilibrium dissociation constant of an inhibitor or competing ligand from its target. By Kd is commonly meant a measure of binding affinity in units of concentration.

We go through 3 compounds from paper PMC2922442 (Biochimica et biophysica acta, 2010).

The structures appear in SMILES notation. “And” between values parts separate entries of the source, which are not always exact repeats. Equal values may be shown once. Read-outs that look alike come from different tables or passages of the source.

The target in test [1] is T1, wild type cytochrome bo3 (Escherichia coli, UniProt P0ABI8). In words: steady state ubiquinol-1 oxidase activity. The class given is biochemical, E. coli. Conditions: for pattern of inhibition: double-reciprocal plot vs ubiquinol-1.
Test [2] concerns the target T1, wild type cytochrome bo3. Description: EPR of the semiquinone formed at the QH-site. It counts as biochemical, E. coli. The settings on record: excess (5-fold) of inhibitor. A digest of the protocol:
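Continuous-wave X-band EPR of wild-type enzyme purified in dodecylmaltoside, carrying bound ubiquinone-8 at the QH site. Enzyme was incubated with a 5-fold excess of test compound, at 50 μM enzyme in one series. Sample preparation followed earlier published methods.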

In test [3] the target is T2, cytochrome bo3 D188A (Escherichia coli, UniProt P0ABI8, D188A). In words: steady state ubiquinol-1 oxidase activity. It counts as biochemical, E. coli. Conditions: read-out: KM UQ1H2.
Test [4] concerns the target T3, cytochrome bo3 D188N (Escherichia coli, UniProt P0ABI8, D188N). Description: steady state ubiquinol-1 oxidase activity. It counts as biochemical, E. coli. The settings on record: read-out: KM UQ1H2.
Test [5] deals with T4, cytochrome bo3 R257Q (Escherichia coli, UniProt P0ABI8, R257Q). Description: steady state ubiquinol-1 oxidase activity. It counts as biochemical, E. coli. The settings on record: read-out: KM UQ1H2.
Test [6] deals with cytochrome bo3 W^II136A (Escherichia coli, UniProt P0ABI8+P0ABJ1, W136A). In words: steady state ubiquinol-1 oxidase activity. It counts as biochemical, E. coli. Conditions: read-out: KM UQ1H2.
Test [7] has as its target T1, wild type cytochrome bo3. Description: HQNO binding monitored by fluorescence anisotropy. More on the design: species or system E. coli. Conditions: for Kd: read-out: Kd HQNO.
Test [8] has as its target wild type cytochrome bo3 (no bound Q8) (Escherichia coli, UniProt P0ABI8). In words: HQNO binding monitored by fluorescence anisotropy. More on the design: species or system E. coli. The settings on record: read-out: Kd HQNO. A digest of the protocol:
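Quinone-free enzyme was made by diluting ≥50-fold into 50 mM K2HPO4, 0.1% Triton X-100, pH 8.3, and binding to Ni-NTA for several hours at 4 °C. It was washed into dodecylmaltoside, eluted with 100 mM imidazole and dialysed. Enzyme was titrated into pH 8.3 dodecylmaltoside buffer holding fixed 1 μM test compound. Anisotropy was read at ex 341/em 480 nm against a ligand-free control, and fit with an independent-sites model.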
A general note: Polarisation of emitted light reports the rotation of a fluorescent probe.

Test [9] has as its target T2, cytochrome bo3 D188A. In words: HQNO binding monitored by fluorescence anisotropy. Also noted: species or system E. coli. The settings on record: read-out: Kd HQNO.
Test [10] deals with T3, cytochrome bo3 D188N. Description: HQNO binding monitored by fluorescence anisotropy. Also noted: species or system E. coli. Conditions: read-out: Kd HQNO.
Test [11] has as its target T4, cytochrome bo3 R257Q. Description: HQNO binding monitored by fluorescence anisotropy. More on the design: species or system E. coli. Conditions: read-out: Kd HQNO.
The target of test [12] is cytochrome bo3 W^II136A (Escherichia coli, UniProt P0ABI8). In words: HQNO binding monitored by fluorescence anisotropy. Also noted: species or system E. coli. The settings on record: read-out: Kd HQNO.
Another test deals with cytochrome bo3 H98S (Escherichia coli, UniProt P0ABI8, H98S). Description: HQNO binding monitored by fluorescence anisotropy. Conditions: read-out: Kd HQNO. More on the design: species or system E. coli.
Chain of cytochrome bo3 H98S (P0ABI8 whole entry H98S): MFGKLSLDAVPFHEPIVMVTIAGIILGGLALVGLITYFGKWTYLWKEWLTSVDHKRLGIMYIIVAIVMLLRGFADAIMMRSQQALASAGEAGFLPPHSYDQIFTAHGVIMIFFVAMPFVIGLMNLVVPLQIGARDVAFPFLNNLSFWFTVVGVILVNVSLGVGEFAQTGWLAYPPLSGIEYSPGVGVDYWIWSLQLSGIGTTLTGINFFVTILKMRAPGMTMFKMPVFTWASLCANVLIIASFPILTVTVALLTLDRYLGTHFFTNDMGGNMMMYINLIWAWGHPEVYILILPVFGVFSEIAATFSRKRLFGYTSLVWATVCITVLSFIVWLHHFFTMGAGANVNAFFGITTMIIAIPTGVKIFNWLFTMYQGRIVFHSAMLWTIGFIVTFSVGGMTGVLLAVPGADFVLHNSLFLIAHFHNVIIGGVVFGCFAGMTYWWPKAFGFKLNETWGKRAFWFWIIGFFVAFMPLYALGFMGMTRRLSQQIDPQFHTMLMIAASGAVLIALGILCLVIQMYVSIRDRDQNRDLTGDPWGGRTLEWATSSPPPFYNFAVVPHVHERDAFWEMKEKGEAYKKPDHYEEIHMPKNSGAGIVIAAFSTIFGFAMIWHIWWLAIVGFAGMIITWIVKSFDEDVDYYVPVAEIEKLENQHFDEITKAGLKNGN
Chain of cytochrome bo3 H98S (P0ABJ3 whole entry, further chain): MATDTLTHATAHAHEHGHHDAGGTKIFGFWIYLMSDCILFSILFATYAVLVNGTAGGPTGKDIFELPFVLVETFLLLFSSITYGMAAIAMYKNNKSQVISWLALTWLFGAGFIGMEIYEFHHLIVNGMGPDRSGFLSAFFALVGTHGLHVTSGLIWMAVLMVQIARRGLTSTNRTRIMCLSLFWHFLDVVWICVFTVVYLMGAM
Chain of cytochrome bo3 H98S (P0ABJ6 whole entry, further chain): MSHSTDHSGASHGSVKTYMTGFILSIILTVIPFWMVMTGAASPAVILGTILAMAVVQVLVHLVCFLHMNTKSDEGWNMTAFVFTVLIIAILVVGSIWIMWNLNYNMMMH
Chain of cytochrome bo3 H98S (P0ABJ1 25-315, further chain): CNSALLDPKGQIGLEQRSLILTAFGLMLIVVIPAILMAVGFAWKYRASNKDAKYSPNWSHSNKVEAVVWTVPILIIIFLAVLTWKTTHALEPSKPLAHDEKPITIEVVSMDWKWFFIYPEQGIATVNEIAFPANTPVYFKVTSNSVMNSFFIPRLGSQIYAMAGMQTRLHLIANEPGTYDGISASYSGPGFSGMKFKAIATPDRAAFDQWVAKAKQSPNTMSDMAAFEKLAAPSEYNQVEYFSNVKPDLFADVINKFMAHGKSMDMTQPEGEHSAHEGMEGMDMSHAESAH

T1 sequence (P0ABJ1 25-315): as the sequence (P0ABJ1 25-315, further chain) above
T1 sequence (P0ABJ3 whole entry, further chain): as the sequence (P0ABJ3 whole entry, further chain) above
T1 sequence (P0ABJ6 whole entry, further chain): as the sequence (P0ABJ6 whole entry, further chain) above
T1 sequence (P0ABI8 whole entry): as the sequence (P0ABI8 whole entry H98S) above, with S98H counted along it
T2 sequence (P0ABI8 whole entry D188A): as the sequence (P0ABI8 whole entry H98S) above, with S98H, D188A counted along it
T2 sequence (P0ABJ6 whole entry, further chain): as the sequence (P0ABJ6 whole entry, further chain) above
T2 sequence (P0ABJ3 whole entry, stated change not applied, further chain): as the sequence (P0ABJ3 whole entry, further chain) above
T2 sequence (P0ABJ1 25-315, further chain): as the sequence (P0ABJ1 25-315, further chain) above
T3 sequence (P0ABI8 whole entry D188N): as the sequence (P0ABI8 whole entry H98S) above, with S98H, D188N counted along it
T3 sequence (P0ABJ3 whole entry, stated change not applied, further chain): as the sequence (P0ABJ3 whole entry, further chain) above
T3 sequence (P0ABJ6 whole entry, further chain): as the sequence (P0ABJ6 whole entry, further chain) above
T3 sequence (P0ABJ1 25-315, further chain): as the sequence (P0ABJ1 25-315, further chain) above
T4 sequence (P0ABJ1 25-315): as the sequence (P0ABJ1 25-315, further chain) above
T4 sequence (P0ABI8 whole entry R257Q): as the sequence (P0ABI8 whole entry H98S) above, with S98H, R257Q counted along it
T4 sequence (P0ABJ3 whole entry, further chain): as the sequence (P0ABJ3 whole entry, further chain) above
T4 sequence (P0ABJ6 whole entry, further chain): as the sequence (P0ABJ6 whole entry, further chain) above
Chain of wild type cytochrome bo3 (no bound Q8) (P0ABJ3 whole entry): as the sequence (P0ABJ3 whole entry, further chain) above
Chain of wild type cytochrome bo3 (no bound Q8) (P0ABJ1 25-315, further chain): as the sequence (P0ABJ1 25-315, further chain) above
Chain of wild type cytochrome bo3 (no bound Q8) (P0ABI8 whole entry): as the sequence (P0ABI8 whole entry H98S) above, with S98H counted along it
Chain of wild type cytochrome bo3 (no bound Q8) (P0ABJ6 whole entry, further chain): as the sequence (P0ABJ6 whole entry, further chain) above
Chain of cytochrome bo3 W^II136A (Escherichia coli, UniProt P0ABI8+P0ABJ1, W136A) (P0ABI8 whole entry): as the sequence (P0ABI8 whole entry H98S) above, with S98H counted along it
Chain of cytochrome bo3 W^II136A (Escherichia coli, UniProt P0ABI8+P0ABJ1, W136A) (P0ABJ6 whole entry, further chain): as the sequence (P0ABJ6 whole entry, further chain) above
Chain of cytochrome bo3 W^II136A (Escherichia coli, UniProt P0ABI8+P0ABJ1, W136A) (P0ABJ1 25-315 W136A): as the sequence (P0ABJ1 25-315, further chain) above, with W112A counted along it
Chain of cytochrome bo3 W^II136A (Escherichia coli, UniProt P0ABI8+P0ABJ1, W136A) (P0ABJ3 whole entry, further chain): as the sequence (P0ABJ3 whole entry, further chain) above
Chain of cytochrome bo3 W^II136A (Escherichia coli, UniProt P0ABI8) (P0ABJ6 whole entry): as the sequence (P0ABJ6 whole entry, further chain) above
Chain of cytochrome bo3 W^II136A (Escherichia coli, UniProt P0ABI8) (P0ABJ3 whole entry, further chain): as the sequence (P0ABJ3 whole entry, further chain) above
Chain of cytochrome bo3 W^II136A (Escherichia coli, UniProt P0ABI8) (P0ABI8 whole entry): as the sequence (P0ABI8 whole entry H98S) above, with S98H counted along it
Chain of cytochrome bo3 W^II136A (Escherichia coli, UniProt P0ABI8) (P0ABJ1 25-315 W136A, further chain): as the sequence (P0ABJ1 25-315, further chain) above, with W112A counted along it

Consider `CCCCCCCCCCc1c(C)c(=O)c2ccccc2n1O` [AC1-10, aurachin C1-10], for which the pattern of inhibition entry at wild type cytochrome bo3 [1] is given as “competitive”. Further, the “effect on formation of the semiquinone at the QH-site (EPR signal)” value at wild type cytochrome bo3 [2] is reported as “prevents formation of the semiquinone EPR signal”.
For `COc1c(O)c(C)c(CC=C(C)C)c(O)c1OC` [UQ1H2, ubiquinol-1], the Km on wild type cytochrome bo3 [1] (read-out: KM UQ1H2, wild type) amounted to 53 µM; on cytochrome bo3 D188A [3] it was 56 µM; on cytochrome bo3 D188N [4], 52 µM; at cytochrome bo3 R257Q [5], 60 µM; at cytochrome bo3 W^II136A [6], 63 µM.
Consider `CCCCCCCc1cc(=O)c2ccccc2n1O` [HQNO], for which the pattern of inhibition entry on wild type cytochrome bo3 [1] is on record as “noncompetitive”. On wild type cytochrome bo3 [1] (read-out: Ki, inhibition of ubiquinol-1 oxidase activity by HQNO, coupled assay, enzyme with ubiquinone-8 bound to the QH site), the Ki stood at 0.74 µM. For the same compound, the Kd on wild type cytochrome bo3 [7] (wild type + 300 μM Q1) is 4.1 µM; at wild type cytochrome bo3 [7] (wild type + 1500 μM Q1), 6.8 µM; on wild type cytochrome bo3 [7] (wild type, one equivalent of ubiquinone-8 bound, 1 μM HQNO, pH 8.3), 4 µM; in [8] it was 5.8 µM; on cytochrome bo3 D188A [9], 5 µM; at cytochrome bo3 D188N [10] it was 4 µM. Besides, the figures for the Kd at cytochrome bo3 R257Q [11], at cytochrome bo3 W^II136A [12] and at cytochrome bo3 H98S were 4 µM, 4.1 µM and 3.6 µM, respectively. For the same compound, the “number of HQNO binding sites (best fit, independent sites model)” value on wild type cytochrome bo3 [7] (wild type with ubiquinone-8 bound) is 1.1 and 1. For the same compound, the “effect on formation of the semiquinone at the QH-site (EPR signal)” value on wild type cytochrome bo3 [2] is listed as “prevents formation of the semiquinone”.
